Measurements reported in ChEMBL document CHEMBL3286151, “Biological activities of novel pyrazolyl hydroxamic acid derivatives against human lung cancer cell line A549” (Eur J Med Chem, 2014).
Activity calls are given as the source filed them. No cut-off for these calls is given here.

How the values were obtained:
A549 [1] = assay: Cytotoxicity against human A549 cells assessed as growth inhibition after 24 to 48 hrs by sulforhodamine B assay; assay type: functional, cell-based
Method in brief: (§1)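 A549 cells seeded 24 h in RPMI-1640 with 10% bovine calf serum, then exposed in 1% serum medium to 1, 5 and 10 µM for 24 h and 48 h. 0.1% DMSO served as control and 5-FU as positive control. Viability by SRB staining, absorbance 540 nm, calculated relative to DMSO control. Mean ± SEM, n = 3, Student's t-test.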

A549 [2] = assay: Cytotoxicity against human A549 cells assessed as growth inhibition at 1 to 10 uM by sulforhodamine B assay; assay type: functional, cell-based; settings: TDE = time-dependent effect; method in brief: as §1
A549 [3] = assay: Cytotoxicity against human A549 cells assessed as growth inhibition at 1 to 10 uM after 48 hrs by sulforhodamine B assay relative to control; assay type: functional; method in brief: as §1
A549 [4] = assay: Induction of apoptosis in human A549 cells assessed as chromatin condensation at 10 uM after 48 hrs by Hoechst 33258 staining-based fluorescence microscopic analysis; assay type: functional, cell-based
Method in brief: (§2)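 A549 cells seeded 24 h, then treated at 10 µM for 48 h in 1% serum RPMI-1640 against a 0.1% DMSO control. Fixed in 4% paraformaldehyde for 10 min at room temperature and stained with Hoechst 33258 (2 µg/mL) for 20 min. Nuclear morphology was scored by fluorescence microscopy at 200×.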

A549 [5] = assay: Induction of apoptosis in human A549 cells assessed as nuclear fragmentation at 10 uM after 48 hrs by Hoechst 33258 staining-based fluorescence microscopic analysis; assay type: functional, cell-based; method in brief: as §2
A549 [6] = assay: Induction of apoptosis in human A549 cells assessed as appearance of apoptotic bodies at 10 uM after 48 hrs by Hoechst 33258 staining-based fluorescence microscopic analysis; assay type: functional, cell-based; method in brief: as §2
A549 [7] = assay: Induction of necrosis in human A549 cells at 10 uM after 48 hrs by LDH assay; assay type: functional, cell-based
Method in brief: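 Necrosis read-out: A549 cells exposed to 10 µM or 0.1% DMSO control for 48 h. Culture medium was collected and LDH activity measured with a commercial kit. Mean ± SEM, n = 3, Student's t-test.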

A549 [8] = assay: Induction of autophagy in human A549 cells assessed as accumulation of acidic vesicles at 10 uM after 48 hrs by acridine orange staining-based fluorescence microscopic analysis; assay type: functional, cell-based
Method in brief: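 Acidic vesicles in A549 cells after 10 µM exposure for 48 h. Cells stained with acridine orange (100 µg/mL) for 1 min at room temperature, then imaged by fluorescence microscopy at 200×.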

A549 [9] = assay: Induction of autophagosome formation in human A549 cells assessed as conversion of LC3-1 to LC3-2 at 5 to 10 uM after 24 hrs by Western blotting analysis; assay type: functional, cell-based
A549 [10] = assay: Induction of autophagosome formation in human A549 cells assessed as increase in LC3-2 protein level at 5 to 10 uM after 24 hrs by Western blotting analysis; assay type: functional, cell-based
A549 [11] = assay: Induction of autophagosome formation in human A549 cells assessed as LC3-2 to LC3-1 ratio at 5 to 10 uM after 24 hrs by Western blotting analysis; assay type: functional, cell-based
A549 [12] = assay: Induction of autophagic flux in human A549 cells assessed as decrease in p62 protein level at 5 to 10 uM after 24 hrs by Western blotting analysis; assay type: functional, cell-based
A549 [13] = assay: Cell cycle arrest in human A549 cells assessed as accumulation at G1 phase at 10 uM after 48 hrs by propidium iodide staining-based flow cytometric analysis (reference value: 54.5%); assay type: functional
A549 [14] = assay: Cell cycle arrest in human A549 cells assessed as accumulation at G2 phase at 10 uM after 48 hrs by propidium iodide staining-based flow cytometric analysis (reference value: 10.32%); assay type: functional
A549 [15] = assay: Cell cycle arrest in human A549 cells assessed as accumulation at S phase at 10 uM after 48 hrs by propidium iodide staining-based flow cytometric analysis (reference value: 35.18%); assay type: functional
A549 [16] = assay: Cell cycle arrest in human A549 cells assessed as accumulation at G2/G1 phase at 10 uM after 48 hrs by propidium iodide staining-based flow cytometric analysis (reference value: 1.91%); assay type: functional

Compound | IC50 (A549 [1]) [µM] | growth inhibition (GI) (A549 [1]) | growth inhibition (GI) (A549 [2]) | growth inhibition (GI) (A549 [3]) | Activity (A549 [4]) | Activity (A549 [5]) | Activity (A549 [6]) | Activity (A549 [7]) | Activity (A549 [8]) | Activity (A549 [9]) | Activity (A549 [10]) | Activity (A549 [11]) | Activity (A549 [12]) | Activity (A549 [13]) [%] | Activity (A549 [14]) [%] | Activity (A549 [15]) [%] | Activity (A549 [16]) [%]
O=c1[nH]cc(F)c(=O)[nH]1 [FLUOROURACIL] | 1.65 | – | – | – | – | – | – | – | – | – | – | – | – | – | – | – | –
COc1ccc(-c2cc(C(=O)NO)n(Cc3ccc(C(C)(C)C)cc3)n2)cc1 | 2.56 | Dose-dependent effect | tde | <=70% | inactive | inactive | inactive | Active | Active | – | – | – | – | – | – | – | –
O=C(NO)c1cc(-c2ccc(Cl)cc2)nn1Cc1ccccc1 | 4.44 | Dose-dependent effect | tde | – | inactive | inactive | inactive | inactive | Active | – | – | – | – | – | – | – | –
O=C(NO)c1cc(-c2ccccc2)nn1Cc1ccc([N+](=O)[O-])cc1 | 6 | Dose-dependent effect | tde | – | inactive | inactive | inactive | inactive | Active | – | – | – | – | – | – | – | –
CC(C)(C)c1ccc(Cn2nc(-c3ccccc3)cc2C(=O)NO)cc1 | 1.72 | Dose-dependent effect | tde | <=70% | inactive | inactive | inactive | inactive | Active | Active | Active | Active | Active | 72.8 | 2.32 | 24.87 | 1.8
CC(C)(C)c1ccc(Cn2nc(-c3ccc(Cl)cc3)cc2C(=O)NO)cc1 | 1.82 | Dose-dependent effect | tde | <=70% | inactive | inactive | inactive | inactive | Active | Active | Active | Active | Active | 78.73 | 0 | 21.27 | 1.96
COc1ccc(-c2cc(C(=O)NO)n(Cc3ccc(Cl)nc3)n2)cc1 | 8.56 | Dose-dependent effect | tde | – | inactive | inactive | inactive | Active | Active | – | – | – | – | – | – | – | –
O=C(NO)c1cc(-c2ccccc2)nn1Cc1ccc(Cl)nc1 | 8.5 | Dose-dependent effect | tde | – | inactive | inactive | inactive | inactive | Active | – | – | – | – | – | – | – | –
O=C(NO)c1cc(-c2ccc(Cl)cc2)nn1Cc1ccc(Cl)nc1 | 4.21 | Dose-dependent effect | tde | <=70% | inactive | inactive | inactive | inactive | Active | Active | Active | Active | Active | 71.91 | 0 | 28.09 | 1.84
O=C(NO)c1cc(-c2ccc(Cl)cc2)nn1Cc1ccc([N+](=O)[O-])cc1 | 7.78 | Dose-dependent effect | tde | – | inactive | inactive | inactive | inactive | Active | – | – | – | – | – | – | – | –
COc1ccc(-c2cc(C(=O)NO)n(Cc3ccc([N+](=O)[O-])cc3)n2)cc1 | 7.11 | Dose-dependent effect | tde | – | inactive | inactive | inactive | inactive | Active | – | – | – | – | – | – | – | –
COc1ccc(-c2cc(C(=O)NO)n(Cc3ccccc3)n2)cc1 | 6.77 | Dose-dependent effect | tde | – | inactive | inactive | inactive | inactive | Active | – | – | – | – | – | – | – | –
O=C(NO)c1cc(-c2ccccc2)nn1Cc1ccccc1 | 5.6 | Dose-dependent effect | tde | – | inactive | inactive | inactive | inactive | Active | – | – | – | – | – | – | – | –
